# pIC50: −log10 of the molar value.
# Legend:
# [1] = molecular target: Integrin alpha-IIb/beta-3 (Homo sapiens, UniProt P05106+P08514); experiment: Binding affinity to human fibrinogen receptor; assay type: protein-complex assay
# How it was run: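 Competitive solid-phase ELISA. Plates were coated with 5 µg/mL human GPIIb/IIIa overnight at 4 °C and blocked 3 h at room temperature with 35 mg/mL BSA in 50 mM Tris, 100 mM NaCl, 2 mM CaCl₂, 0.02% NaN₃, pH 7.4. Human fibrinogen solution (30 µg/mL as added) plus inhibitor was incubated 3 h at room temperature. Bound fibrinogen was detected with alkaline phosphatase-conjugated anti-human fibrinogen antibody.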
# Homo sapiens = species: Homo sapiens; experiment: Inhibition of collagen-induced platelet aggregation in human platelet-rich plasma; assay type: functional
# How it was run: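 Human citrated PRP (160g, 15 min, room temperature) with platelet-poor plasma as reference. Samples at various concentrations were added at 37 °C 1 min before 5 µg/mL collagen. Aggregation was read as the increase in light transmission. Percent inhibition of aggregation rate versus control gave IC50 from dose-inhibition curves. Values are means ± SEM of three experiments; GRGDS peptide served as reference.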
# [2] = Elimination T1/2 in Guinea pig (IV dose); conditions: in vivo, read-out: T1/2 beta
# [3] = Cmax in rat (PO dose); assay type: ADME, organism-based; set-up: route oral; conditions: in vivo
# How it was run: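 Male Sprague-Dawley rats (190-210 g) were fasted overnight with water available. Dosing was 10 mg/kg po as a suspension in 2% arabic gum. Jugular vein blood was drawn at 30, 60 and 120 min, and active-form plasma levels were measured by HPLC. Cmax is the highest of these three time points.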
# Tmax in rat (PO dose) = conditions: in vivo
# [4] = Elimination T1/2 in Guinea pig (IV dose); conditions: in vivo
# Sequence of Integrin alpha-IIb/beta-3 (P05106 27-788 limits assumed): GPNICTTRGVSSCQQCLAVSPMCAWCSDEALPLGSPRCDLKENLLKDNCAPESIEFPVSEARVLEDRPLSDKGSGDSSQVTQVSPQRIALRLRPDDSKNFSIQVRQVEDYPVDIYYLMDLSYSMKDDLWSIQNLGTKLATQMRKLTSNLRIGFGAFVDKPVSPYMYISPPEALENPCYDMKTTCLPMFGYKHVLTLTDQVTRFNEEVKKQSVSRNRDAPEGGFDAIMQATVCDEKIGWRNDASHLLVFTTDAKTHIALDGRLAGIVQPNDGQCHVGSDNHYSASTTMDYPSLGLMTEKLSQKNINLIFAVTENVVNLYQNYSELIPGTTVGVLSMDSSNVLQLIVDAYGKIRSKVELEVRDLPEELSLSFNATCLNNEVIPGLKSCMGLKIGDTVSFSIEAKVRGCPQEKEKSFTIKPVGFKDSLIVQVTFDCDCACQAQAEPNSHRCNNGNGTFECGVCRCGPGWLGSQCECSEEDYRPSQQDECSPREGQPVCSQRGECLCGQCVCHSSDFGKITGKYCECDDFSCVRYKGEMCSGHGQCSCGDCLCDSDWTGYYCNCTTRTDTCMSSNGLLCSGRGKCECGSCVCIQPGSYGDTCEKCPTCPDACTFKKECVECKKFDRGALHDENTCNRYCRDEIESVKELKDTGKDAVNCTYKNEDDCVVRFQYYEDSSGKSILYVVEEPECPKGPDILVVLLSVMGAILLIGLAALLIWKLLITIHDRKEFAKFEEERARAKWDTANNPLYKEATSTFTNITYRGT
# Sequence of Integrin alpha-IIb/beta-3 (P08514 32-887 limits assumed): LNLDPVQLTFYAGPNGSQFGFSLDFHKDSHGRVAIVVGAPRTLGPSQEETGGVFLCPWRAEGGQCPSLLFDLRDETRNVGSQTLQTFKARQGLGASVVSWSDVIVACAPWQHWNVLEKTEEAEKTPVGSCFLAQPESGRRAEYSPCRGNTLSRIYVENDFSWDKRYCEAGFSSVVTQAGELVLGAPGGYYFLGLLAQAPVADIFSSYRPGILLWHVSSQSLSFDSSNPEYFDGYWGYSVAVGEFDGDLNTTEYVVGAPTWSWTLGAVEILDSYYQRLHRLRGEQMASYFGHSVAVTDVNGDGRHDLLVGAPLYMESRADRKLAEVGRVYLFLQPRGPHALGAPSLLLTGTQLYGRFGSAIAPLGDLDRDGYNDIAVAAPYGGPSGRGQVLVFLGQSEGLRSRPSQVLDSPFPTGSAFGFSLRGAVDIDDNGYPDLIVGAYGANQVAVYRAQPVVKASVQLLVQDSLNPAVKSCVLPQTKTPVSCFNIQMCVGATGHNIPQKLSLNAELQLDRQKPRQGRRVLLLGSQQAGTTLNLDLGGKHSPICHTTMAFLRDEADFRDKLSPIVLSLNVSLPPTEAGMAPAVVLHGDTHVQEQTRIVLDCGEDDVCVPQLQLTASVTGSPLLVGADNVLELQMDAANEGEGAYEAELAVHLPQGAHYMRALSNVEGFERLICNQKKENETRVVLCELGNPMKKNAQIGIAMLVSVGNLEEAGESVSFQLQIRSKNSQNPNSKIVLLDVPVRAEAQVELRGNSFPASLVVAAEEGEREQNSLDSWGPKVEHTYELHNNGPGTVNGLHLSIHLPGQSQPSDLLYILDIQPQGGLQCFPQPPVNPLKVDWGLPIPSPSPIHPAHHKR
# Sequence of Integrin alpha-IIb/beta-3 (P08514 891-1039 limits assumed): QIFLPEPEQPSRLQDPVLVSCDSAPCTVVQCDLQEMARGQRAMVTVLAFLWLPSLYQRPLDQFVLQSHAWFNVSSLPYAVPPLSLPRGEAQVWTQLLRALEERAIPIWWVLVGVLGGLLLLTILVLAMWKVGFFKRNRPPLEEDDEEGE
Structure (SMILES),pIC50 [1],pIC50 (Homo sapiens),half-life [2] [h],Cmax [3] [ng/mL],Tmax (Tmax in rat (PO dose)) [h],half-life [4] [h]
CC(C)(C(=O)N1CCC(CC(=O)O)CC1)C(NC(=O)c1ccc(C(=N)N)cc1)c1ccc2ccccc2c1 (stereo not given),7.68,6.42,0.85,,,
CCOC(=O)CC1CCN(C(=O)C(C)(C)C(CC)NC(=O)c2ccc(C(=N)N3CCC(O)CC3)cc2F)CC1 (stereo not given),8.24,7.32,3.5,290,1,
CC(C)(C(=O)N1CCC(CC(=O)O)CC1)C(NC(=O)c1ccc(C(=N)N)cc1)c1ccccc1 (stereo not given),7.60,6.64,,,,0.533
CCCCC(NC(=O)c1ccc(C(=N)N)cc1F)C(C)(C)C(=O)N1CCC(CC(=O)O)CC1 (stereo not given),8.24,7.09,1.3,,,
CCC(NC(=O)c1ccc(C(=N)N)cc1)C(C)(C)C(=O)N1CCC(CC(=O)O)CC1 (stereo not given),,7.07,1.3,,,
CC(C)(CNC(=O)c1ccc(C(=N)N)cc1)C(=O)N1CCC(CC(=O)O)CC1,6.90,,,,,
CC(C)C(NC(=O)c1ccc(C(=N)N)cc1)C(C)(C)C(=O)N1CCC(CC(=O)O)CC1 (stereo not given),8.07,6.82,0.8,,,
CC(C)(C(=O)N1CCC(CC(=O)O)CC1)C(NC(=O)c1ccc(C(=N)N)cc1)c1ccc(O)cc1 (stereo not given),7.63,6.66,1.05,,,
CC(C)(C(=O)N1CCC(CC(=O)O)CC1)C(CCc1ccccc1)NC(=O)c1ccc(C(=N)N)cc1 (stereo not given),7.33,6.80,0.767,,,
CN(C(=O)c1ccc(C(=N)N)cc1)C(c1ccccc1)C(C)(C)C(=O)N1CCC(CC(=O)O)CC1 (stereo not given),7.67,6.52,1.42,,,
CC(C)(C(=O)N1CCC(CC(=O)O)CC1)C(NC(=O)c1ccc(C(=N)N)cc1Cl)c1ccccc1 (stereo not given),7.56,6.43,1.25,,,
CCOC(=O)CC1CCN(C(=O)C(C)(C)C(CC)NC(=O)c2ccc(C(=N)N3CCCC3)cc2F)CC1 (stereo not given),8.15,7.05,2.07,194,1,
CCCCCC(NC(=O)c1ccc(C(=N)N)cc1)C(C)(C)C(=O)N1CCC(CC(=O)O)CC1 (stereo not given),7.65,6.80,0.517,,,
C#CCN(C(=O)c1ccc(C(=N)N)cc1)C(CCCC)C(C)(C)C(=O)N1CCC(CC(=O)O)CC1 (stereo not given),6.44,5.85,1.5,,,
C/C=C/C(NC(=O)c1ccc(C(=N)N)cc1)C(C)(C)C(=O)N1CCC(CC(=O)O)CC1 (stereo not given),7.89,6.77,0.933,,,
CC(NC(=O)c1ccc(C(=N)N)cc1)C(C)(C)C(=O)N1CCC(CC(=O)O)CC1 (stereo not given),8.28,7.09,0.883,,,
CC(C)(C(=O)N1CCC(CC(=O)O)CC1)C(NC(=O)c1ccc(C(=N)N)cc1)c1ccc(Cl)cc1 (stereo not given),7.46,6.18,1.2,,,
CCOC(=O)CC1CCN(C(=O)C(C)(C)C(CC)NC(=O)c2ccc(C(=N)N3CCN(C)CC3)cc2F)CC1 (stereo not given),8.27,7.14,1.77,392,2,
CCOC(=O)CC1CCN(C(=O)C(C)(C)C(CC)NC(=O)c2ccc(C(=N)N3CCN(c4ccc(F)cc4)CC3)cc2F)CC1 (stereo not given),8.25,7.10,0.417,232,1,
CC(C)(/C=C/C(=O)c1ccc(C(=N)N)cc1)C(=O)N1CCC(CC(=O)O)CC1,7.44,6.51,,,,
CC(C)(C(=O)N1CCC(CC(=O)O)CC1)C(NC(=O)c1ccc(C(=N)N)cc1)c1cccc(Cl)c1 (stereo not given),7.50,6.60,2.5,,,

# More lines, now with the values ahead:
pIC50 [1],pIC50 (Homo sapiens),half-life [2] [h],Cmax [3] [ng/mL],Tmax (Tmax in rat (PO dose)) [h],half-life [4] [h],Structure (SMILES)
8.29,7.09,0.9,,,,CCCC(NC(=O)c1ccc(C(=N)N)cc1)C(C)(C)C(=O)N1CCC(CC(=O)O)CC1 (stereo not given)
8.37,7.12,1.4,,,,CC(NC(=O)c1ccc(C(=N)N)cc1F)C(C)(C)C(=O)N1CCC(CC(=O)O)CC1 (stereo not given)
8.40,6.80,4.62,922,0.5,,CCOC(=O)CC1CCN(C(=O)C(C)(C)C(CC)NC(=O)c2ccc(C(=N)N3CCOCC3)cc2F)CC1 (stereo not given)
8.57,7.21,1.48,90,0.5,,CCOC(=O)CC1CCN(C(=O)C(C)(C)C(CC)NC(=O)c2ccc(C(=N)N)cc2F)CC1 (stereo not given)
8.42,7.09,1.03,,,,CCCCC(NC(=O)c1ccc(C(=N)N)cc1)C(C)(C)C(=O)N1CCC(CC(=O)O)CC1 (stereo not given)
8.57,7.21,1.48,,,,CCC(NC(=O)c1ccc(C(=N)N)cc1F)C(C)(C)C(=O)N1CCC(CC(=O)O)CC1 (stereo not given)
8.59,7.12,1.08,,,,CC(C)(C(=O)N1CCC(CC(=O)O)CC1)C(NC(=O)c1ccc(C(=N)N)cc1)c1cccc(O)c1 (stereo not given)
8.57,7.09,0.917,,,,CC(C)CC(NC(=O)c1ccc(C(=N)N)cc1)C(C)(C)C(=O)N1CCC(CC(=O)O)CC1 (stereo not given)
8.64,7.35,1.83,1210,0.5,,CCOC(=O)CC1CCN(C(=O)C(C)(C)C(CC)NC(=O)c2ccc(C(=N)N3CCSC3)cc2F)CC1 (stereo not given)
